Measurements published in article PMC11303814 (Nature Communications, 2024).
Changes are numbered by the printed parent chain.

What was measured:
Type in all cases: cell-based
[1] = biological target: T1, rP2X7-Q143A/I214A (Rattus norvegicus, UniProt Q64663, I214A/Q143A); assay: TEVC deactivation time; settings: after 100 μM ATP or 10 μM BzATP
T1 sequence (Q64663 1-595 Q143A/I214A): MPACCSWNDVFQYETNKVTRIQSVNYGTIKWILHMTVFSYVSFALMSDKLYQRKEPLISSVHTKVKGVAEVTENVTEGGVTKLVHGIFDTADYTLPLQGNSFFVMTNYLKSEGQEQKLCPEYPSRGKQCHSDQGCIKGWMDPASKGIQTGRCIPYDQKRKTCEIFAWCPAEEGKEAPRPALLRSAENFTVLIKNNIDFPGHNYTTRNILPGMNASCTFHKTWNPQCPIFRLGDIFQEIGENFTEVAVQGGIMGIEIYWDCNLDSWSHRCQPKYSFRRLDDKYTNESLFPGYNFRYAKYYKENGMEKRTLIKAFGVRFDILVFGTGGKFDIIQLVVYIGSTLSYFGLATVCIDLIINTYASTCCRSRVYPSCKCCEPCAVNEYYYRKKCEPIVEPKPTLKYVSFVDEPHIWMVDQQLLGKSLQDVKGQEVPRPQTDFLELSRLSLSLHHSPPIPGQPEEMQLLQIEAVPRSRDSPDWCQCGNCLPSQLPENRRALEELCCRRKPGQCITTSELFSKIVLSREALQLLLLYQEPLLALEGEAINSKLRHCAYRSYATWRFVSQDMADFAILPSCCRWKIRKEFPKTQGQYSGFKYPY
Method in brief: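 Xenopus oocytes injected with 50 nL of 10 ng/µL mutant rP2X7 mRNA, expressed ~20 h, clamped in pH 7.4 HEPES buffer with 0.1 mM flufenamic acid and EDTA. Currents were evoked by 100 µM ATP or 10 µM BzATP. τ is the time for current to return to 63% of baseline after agonist removal, from a one- or two-phase decay fit. Done in triplicate over first to third applications per oocyte; mean ± SD.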

[2] = biological target: T2, rP2X7-I214A (Rattus norvegicus, UniProt Q64663, I214A); assay: TEVC dose response; settings: read-out: EC50 (apparent affinity), mean ± SD, triplicate
T2 sequence (Q64663 1-595 I214A): T1 sequence (Q64663 1-595 Q143A/I214A) with A143Q
Method in brief: (§1)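 TEVC was run on Xenopus oocytes ~20 h after injection of wild-type or mutant rP2X7 mRNA, in pH 7.4 HEPES buffer with 0.1 mM flufenamic acid. Receptors were facilitated at 100 µM before recording. Dilution series: ATP 1.5 mM–2 µM (7 points), BzATP 300–0.14 µM (8 points). Responses were normalized to the largest concentration, fitted by nonlinear regression for EC50, and averaged across triplicates (mean ± SD).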

[3] = biological target: T3, rP2X7-I214G (Rattus norvegicus, UniProt Q64663, I214G); assay: TEVC dose response; settings: read-out: EC50 (apparent affinity), mean ± SD, triplicate
T3 sequence (Q64663 1-595 I214G): T1 sequence (Q64663 1-595 Q143A/I214A) with A143Q, A214G
Method in brief: as §1

[4] = biological target: T4, rP2X7-Q143A (Rattus norvegicus, UniProt Q64663, Q143A); assay: TEVC dose response; settings: read-out: EC50 (apparent affinity), mean ± SD, triplicate
T4 sequence (Q64663 1-595 Q143A): T1 sequence (Q64663 1-595 Q143A/I214A) with A214I
Method in brief: as §1

deactivation lifetime τ [1] [s]	EC50 [2] [µM]	EC50 [3] [µM]	EC50 [4] [µM]	Compound
2.9 ± 1.0	68 ± 11	171 ± 14	113 ± 30	Nc1ncnc2c1ncn2[C@@H]1O[C@H](COP(=O)(O)OP(=O)(O)OP(=O)(O)O)[C@@H](O)[C@H]1O [ATP]
4.3 ± 1.7	2.5 ± 0.8	8 ± 1	8.5 ± 3.2	BzATP
